ChEMBL document CHEMBL4325852, “Design, synthesis, and discovery of ocotillol-type amide derivatives as orally available modulators of P-glycoprotein-mediated multidrug resistance” (Eur J Med Chem, 2019)
The source made the active and inactive calls. No cut-off for these calls is given here.

Tests used:
[1] = Cytotoxicity against human KBV cells assessed as cell survival at 10 uM after 72 hrs by MTT assay relative to control; format: cell-based; conditions: read-out: Survival
Procedure, shortened: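 KBV (Pgp-overexpressing MDR line) grown in DMEM/10% FCS, kept in 10 nM paclitaxel; seeded, compound (DMSO stock) added next day, 72 h; MTT 2 h, formazan in DMSO, A570 gives survival vs DMSO solvent control; n = 1-3 independent experiments, mean ± SD.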

[2] = molecular target: T1, ATP-dependent translocase ABCB1 (Homo sapiens, UniProt P08183); test: Reversal of P-gp-mediated multidrug resistance in human KBV cells assessed as potentiation of paclitaxel-induced cytotoxicity by measuring cell survival at 10 uM after 72 hrs by MTT assay (reference value: 104 +/- 8%); format: cell-based
T1 sequence (P08183 whole entry): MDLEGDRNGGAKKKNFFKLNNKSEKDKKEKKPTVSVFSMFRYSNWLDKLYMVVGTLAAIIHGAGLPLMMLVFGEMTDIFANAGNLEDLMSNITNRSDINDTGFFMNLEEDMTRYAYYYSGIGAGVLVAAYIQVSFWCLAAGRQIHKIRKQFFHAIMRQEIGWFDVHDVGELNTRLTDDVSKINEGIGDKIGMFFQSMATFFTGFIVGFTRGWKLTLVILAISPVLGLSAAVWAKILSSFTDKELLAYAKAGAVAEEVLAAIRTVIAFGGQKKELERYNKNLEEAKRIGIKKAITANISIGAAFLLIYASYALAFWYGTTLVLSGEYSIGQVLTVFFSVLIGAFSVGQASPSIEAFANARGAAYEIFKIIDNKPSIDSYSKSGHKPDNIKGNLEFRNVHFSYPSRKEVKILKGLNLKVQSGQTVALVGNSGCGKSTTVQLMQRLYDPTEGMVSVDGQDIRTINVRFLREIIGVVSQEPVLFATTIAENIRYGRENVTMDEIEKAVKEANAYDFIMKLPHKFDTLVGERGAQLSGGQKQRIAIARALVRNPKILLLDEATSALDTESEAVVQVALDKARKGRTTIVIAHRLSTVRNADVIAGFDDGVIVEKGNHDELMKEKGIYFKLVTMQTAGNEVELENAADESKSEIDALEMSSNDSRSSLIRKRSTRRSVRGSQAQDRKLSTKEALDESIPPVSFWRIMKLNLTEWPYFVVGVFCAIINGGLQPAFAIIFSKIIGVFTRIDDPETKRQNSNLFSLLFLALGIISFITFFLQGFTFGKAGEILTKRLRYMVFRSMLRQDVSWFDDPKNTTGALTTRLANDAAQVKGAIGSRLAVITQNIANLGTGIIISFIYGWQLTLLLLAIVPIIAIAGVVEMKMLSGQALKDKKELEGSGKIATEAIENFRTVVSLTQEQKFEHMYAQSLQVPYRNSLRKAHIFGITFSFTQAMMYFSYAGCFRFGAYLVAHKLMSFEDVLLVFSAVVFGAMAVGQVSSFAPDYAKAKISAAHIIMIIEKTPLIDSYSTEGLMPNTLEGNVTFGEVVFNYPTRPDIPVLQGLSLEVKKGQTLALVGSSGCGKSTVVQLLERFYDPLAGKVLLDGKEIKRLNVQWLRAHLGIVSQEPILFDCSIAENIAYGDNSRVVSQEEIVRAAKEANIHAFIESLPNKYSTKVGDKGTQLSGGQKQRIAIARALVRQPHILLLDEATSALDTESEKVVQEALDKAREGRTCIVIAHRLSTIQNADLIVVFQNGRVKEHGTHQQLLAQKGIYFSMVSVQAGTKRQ

[3] = molecular target: T1, ATP-dependent translocase ABCB1; test: Reversal of P-gp-mediated multidrug resistance in human KBV cells assessed as potentiation of paclitaxel-induced cytotoxicity by measuring cell survival at 5 uM after 72 hrs by MTT assay (reference value: 104 +/- 8%); format: cell-based
[4] = molecular target: T1, ATP-dependent translocase ABCB1; test: Reversal of P-gp-mediated multidrug resistance in human KBV cells assessed as potentiation of paclitaxel-induced cytotoxicity by measuring decrease in paclitaxel IC50 at 5 uM after 72 hrs by MTT assay relative to paclitaxel alone; format: cell-based
[5] = molecular target: T1, ATP-dependent translocase ABCB1; test: Reversal of P-gp-mediated multidrug resistance in human KBV cells assessed as potentiation of paclitaxel-induced cytotoxicity by measuring decrease in paclitaxel IC50 at 10 uM after 72 hrs by MTT assay relative to paclitaxel alone; format: cell-based
[6] = Cell cycle arrest in human KBV cells assessed as accumulation at sub-G1 phase at 10 uM after 24 hrs by propidium iodide staining based flow cytometry (reference value: 2.21 +/- 1.02%); format: ADME
Procedure, shortened: (§1)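 KBV cells (grown in DMEM with 10% fetal calf serum and penicillin/streptomycin, with 10 nM paclitaxel added to maintain resistance) seeded at 3×10^5 per well and cultured 24 h. Test compound added, with or without paclitaxel 0.1 μM, for 24 h. Cells fixed in 70% ethanol overnight at –20 °C, stained 30 min with PI plus RNase A, and analysed by flow cytometry; mean ± SD, n = 3.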

[7] = Cell cycle arrest in human KBV cells assessed as accumulation at G0/G1 phase at 10 uM after 24 hrs by propidium iodide staining based flow cytometry (reference value: 70.35 +/- 0.79%); format: ADME; procedure, shortened: as §1
[8] = Cell cycle arrest in human KBV cells assessed as accumulation at S phase at 10 uM after 24 hrs by propidium iodide staining based flow cytometry (reference value: 10.03 +/- 0.75%); format: ADME; procedure, shortened: as §1
[9] = Cell cycle arrest in human KBV cells assessed as accumulation at G2/M phase at 10 uM after 24 hrs by propidium iodide staining based flow cytometry (reference value: 19.62 +/- 1.54%); format: ADME; procedure, shortened: as §1
[10] = molecular target: T1, ATP-dependent translocase ABCB1; test: Reversal of P-gp-mediated multidrug resistance in human KBV cells assessed as potentiation of paclitaxel-induced cell cycle arrest by measuring accumulation at sub-G1 phase at 5 uM after 24 hrs by propidium iodide staining based flow cytometry (reference value: 2.29 +/- 0.39%); procedure, shortened: as §1
[11] = molecular target: T1, ATP-dependent translocase ABCB1; test: Reversal of P-gp-mediated multidrug resistance in human KBV cells assessed as potentiation of paclitaxel-induced cell cycle arrest by measuring accumulation at G0/G1 phase at 5 uM after 24 hrs by propidium iodide staining based flow cytometry (reference value: 71.11 +/- 2%); procedure, shortened: as §1
[12] = molecular target: T1, ATP-dependent translocase ABCB1; test: Reversal of P-gp-mediated multidrug resistance in human KBV cells assessed as potentiation of paclitaxel-induced cell cycle arrest by measuring accumulation at S phase at 5 uM after 24 hrs by propidium iodide staining based flow cytometry (reference value: 12.54 +/- 4.01%); procedure, shortened: as §1
[13] = molecular target: T1, ATP-dependent translocase ABCB1; test: Reversal of P-gp-mediated multidrug resistance in human KBV cells assessed as potentiation of paclitaxel-induced cell cycle arrest by measuring accumulation at G2/M phase at 5 uM after 24 hrs by propidium iodide staining based flow cytometry (reference value: 16.35 +/- 2.02%); procedure, shortened: as §1
[14] = molecular target: T1, ATP-dependent translocase ABCB1; test: Inhibition of P-gp-mediated Rh-123 efflux in human KBV cells assessed as Rh-123 accumulation preincubated for 2 hrs followed by Rh-123 addition measured after 30 mins by flow cytometry; format: cell-based; conditions: 0.5 h
Procedure, shortened: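 KBV cells treated with or without compound for 2 h at the indicated concentrations, then loaded with 10 μM Rhodamine123 for 30 min. Cells harvested, washed three times in PBS and analysed by flow cytometry.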

[15] = molecular target: P-gp (ABCB1) ATPase (Homo sapiens, UniProt P08183); test: Stimulation of P-gp ATPase activity (unknown origin) at 0.5 mM preincubated for 5 mins followed by Mg-ATP addition measured after 40 mins by ATP-Glo luminescence assay relative to control; conditions: read-out: FC
Chain of P-gp (ABCB1) ATPase (P08183 whole entry): as above

[16] = molecular target: T1, ATP-dependent translocase ABCB1; test: Stimulation of P-gp ATPase activity (unknown origin) assessed as increase in ATP consumption preincubated for 5 mins followed by Mg-ATP addition measured after 40 mins by ATP-Glo luminescence assay relative to control
[17] = Potentiation of paclitaxel-induced antitumor activity against human KBV cells xenografted in Balb/c nude mouse assessed as tumor growth inhibition at 10 mg/kg, po via gavage for 2 weeks cotreated with 30 mg/kg, ip paclitaxel (reference value: 17.9%); format: functional
[18] = Cytotoxicity against human KBV cells xenografted in Balb/c nude mouse assessed as tumor growth inhibition at 10 mg/kg, po via gavage for 2 weeks relative to control; format: organism-based; conditions: in vivo, 336 h
[19] = Toxicity in Balb/c nude mouse xenografted with human KBV cells assessed as body weight at 10 mg/kg, po via gavage for 2 weeks cotreated with 30 mg/kg, ip paclitaxel (reference value: 19.84 to 20.62 g); format: organism-based; conditions: in vivo, 336 h
[20] = Toxicity in Balb/c nude mouse xenografted with human KBV cells assessed as body weight at 10 mg/kg, po via gavage for 2 weeks (reference value: 19.84 to 20.62 g); format: organism-based; conditions: in vivo, 336 h
[21] = organism: Homo sapiens; test: Downregulation of P-gp protein expression in human KBV cells by western blot analysis; format: functional, cell-based

Compound	viability at 72 h, 10 µM [1] [%]	Survival [2] [%]	Survival [3] [%]	further results
CC(C)(O)[C@H]1CC[C@@](C)([C@H]2CC[C@]3(C)[C@@H]2[C@H](O)C[C@@H]2[C@@]4(C)CC[C@H](N)C(C)(C)[C@@H]4CC[C@]23C)O1	125	43	72	fold change (FC) [4]: 10; fold change (FC) [5]: 28.11
CC(C)(O)[C@H]1CC[C@@](C)([C@H]2CC[C@]3(C)[C@@H]2[C@H](O)C[C@@H]2[C@@]4(C)CC[C@H](NC(=O)c5cccnc5)C(C)(C)[C@@H]4CC[C@]23C)O1	87	49	55	–
CC(C)(O)[C@@H]1CC[C@@](C)([C@H]2CC[C@]3(C)[C@@H]2[C@H](O)C[C@@H]2[C@@]4(C)CC[C@H](NC(=O)c5ccccc5O)C(C)(C)[C@@H]4CC[C@]23C)O1	96	36	61	–
CC(C)(C)OC(=O)NCC(=O)N[C@H]1CC[C@]2(C)[C@H]3C[C@@H](O)[C@@H]4[C@@H]([C@]5(C)CC[C@H](C(C)(C)O)O5)CC[C@@]4(C)[C@]3(C)CC[C@H]2C1(C)C	95	42	48	–
CC(C)(O)[C@@H]1CC[C@@](C)([C@H]2CC[C@]3(C)[C@@H]2[C@H](O)C[C@@H]2[C@@]4(C)CC[C@H](N)C(C)(C)[C@@H]4CC[C@]23C)O1	91	88	102	–
COc1ccc(CCN(C)CCCC(C#N)(c2ccc(OC)c(OC)c2)C(C)C)cc1OC (configuration not stated)	–	43	–	Activity [6]: 2.25%; Activity [7]: 68.09%; Activity [8]: 9.99%; Activity [9]: 21.92%
CC(C)(C)OC(=O)NCCCCCCCC(=O)N[C@H]1CC[C@]2(C)[C@H]3C[C@@H](O)[C@@H]4[C@@H]([C@]5(C)CC[C@@H](C(C)(C)O)O5)CC[C@@]4(C)[C@]3(C)CC[C@H]2C1(C)C	111	41	54	–
CC(C)(C)OC(=O)NCCCC(=O)N[C@H]1CC[C@]2(C)[C@H]3C[C@@H](O)[C@@H]4[C@@H]([C@]5(C)CC[C@H](C(C)(C)O)O5)CC[C@@]4(C)[C@]3(C)CC[C@H]2C1(C)C	67	34	48	–
CC(C)(C)OC(=O)Nc1ccc(C(=O)N[C@H]2CC[C@]3(C)[C@H]4C[C@@H](O)[C@@H]5[C@@H]([C@]6(C)CC[C@H](C(C)(C)O)O6)CC[C@@]5(C)[C@]4(C)CC[C@H]3C2(C)C)cc1	77	46	54	–
CCCCCC(=O)N[C@H]1CC[C@]2(C)[C@H]3C[C@@H](O)[C@@H]4[C@@H]([C@]5(C)CC[C@H](C(C)(C)O)O5)CC[C@@]4(C)[C@]3(C)CC[C@H]2C1(C)C	101	43	69	–
CC(C)(C)OC(=O)NCCCCCC(=O)N[C@H]1CC[C@]2(C)[C@H]3C[C@@H](O)[C@@H]4[C@@H]([C@]5(C)CC[C@H](C(C)(C)O)O5)CC[C@@]4(C)[C@]3(C)CC[C@H]2C1(C)C	128	34	46	fold change (FC) [4]: 27.97; fold change (FC) [5]: 47.85; Activity [6]: 2.35%; Activity [7]: 73.29%; Activity [8]: 9.22%; Activity [9]: 17.49%; Activity [10]: 43.12%; Activity [11]: 44.52%; Activity [12]: 16.05%; Activity [13]: 39.43%; inhibition (INH) [14]: Dose-dependent effect; fold induction at 40 min, 500 µM [15]: 6.03; Activity [16]: Dose-dependent effect; TGI [17]: 53.73%; TGI [18]: 10.45%; Activity [19]: 15.98 g; Activity [20]: 21.85 g; Activity [21]: inactive
CC(C)(O)[C@@H]1CC[C@@](C)([C@H]2CC[C@]3(C)[C@@H]2[C@H](O)C[C@@H]2[C@@]4(C)CC[C@H](NC(=O)c5ccccc5)C(C)(C)[C@@H]4CC[C@]23C)O1	116	48	90	–
CC(C)(O)[C@H]1CC[C@@](C)([C@H]2CC[C@]3(C)[C@@H]2[C@H](O)C[C@@H]2[C@@]4(C)CC[C@H](NC(=O)CCCCCN)C(C)(C)[C@@H]4CC[C@]23C)O1	86	91	91	–
CC(C)(C)OC(=O)NCCCCCC(=O)N[C@H]1CC[C@]2(C)[C@H]3C[C@@H](O)[C@@H]4[C@@H]([C@]5(C)CC[C@@H](C(C)(C)O)O5)CC[C@@]4(C)[C@]3(C)CC[C@H]2C1(C)C	79	40	65	–
CC(C)(O)[C@@H]1CC[C@@](C)([C@H]2CC[C@]3(C)[C@@H]2[C@H](O)C[C@@H]2[C@@]4(C)CC[C@H](NC(=O)CCCN)C(C)(C)[C@@H]4CC[C@]23C)O1	105	102	111	–
CC(C)(O)[C@H]1CC[C@@](C)([C@H]2CC[C@]3(C)[C@@H]2[C@H](O)C[C@@H]2[C@@]4(C)CC[C@H](NC(=O)c5ccccc5O)C(C)(C)[C@@H]4CC[C@]23C)O1	100	40	51	–
CC(C)(O)[C@@H]1CC[C@@](C)([C@H]2CC[C@]3(C)[C@@H]2[C@H](O)C[C@@H]2[C@@]4(C)CC[C@H](NC(=O)c5cccnc5)C(C)(C)[C@@H]4CC[C@]23C)O1	91	61	115	–
CC(C)(C)OC(=O)NCCCC(=O)N[C@H]1CC[C@]2(C)[C@H]3C[C@@H](O)[C@@H]4[C@@H]([C@]5(C)CC[C@@H](C(C)(C)O)O5)CC[C@@]4(C)[C@]3(C)CC[C@H]2C1(C)C	94	44	90	–
CC(C)(O)[C@@H]1CC[C@@](C)([C@H]2CC[C@]3(C)[C@@H]2[C@H](O)C[C@@H]2[C@@]4(C)CC[C@H](NC(=O)CN)C(C)(C)[C@@H]4CC[C@]23C)O1	90	115	98	–
CC(C)(O)[C@H]1CC[C@@](C)([C@H]2CC[C@]3(C)[C@@H]2[C@H](O)C[C@@H]2[C@@]4(C)CC[C@H](NC(=O)CN)C(C)(C)[C@@H]4CC[C@]23C)O1	103	49	99	–
